Measurements reported in ChEMBL document CHEMBL1121917, “Structure--activity relationships in a broad-spectrum anthelmintic series. Acid chloride phenylhydrazones. 1. Aryl substitutions and chloride variations” (1981).

Experiments:
Ovis aries [1] = assay: Percent reduction in Trichostrongylus eggs per gram, after treatment with 400 mg/kg dose of compound perorally in sheep; type: functional, Egg; details: route oral
In short: (§1)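 Naturally parasitized lambs, dosed orally either with a suspension by stomach tube or with finely ground compound in gelatin capsules by balling gun. Activity was scored by the clinical test method, meaning a significant fall in helminth egg counts after treatment.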

Ovis aries [2] = assay: Percent reduction in Trichostrongylus eggs per gram, after treatment of 200 mg/kg dose of compound perorally in sheep; type: functional, Egg; details: route oral
In short: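 Lambs naturally parasitized with helminths. Finely ground compound was given orally, either as an aqueous suspension by stomach tube or weighed into gelatin capsules given by balling gun. Activity was assessed by the clinical test method: the reduction in helminth egg counts after treatment.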

Ovis aries [3] = assay: Percent reduction in Trichuris eggs per gram, after treatment with 400 mg/kg dose of compound perorally in sheep; type: functional, Egg; details: route oral; in short: as §1
Mus musculus [4] = species: Mus musculus; assay: Percent clearance of Syphacaia obvelata from mouse after oral treatment of 0.45 mg/mouse/day; type: functional
In short: (§2)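 Mice naturally carrying Syphacia obvelata were experimentally infected with Nematospiroides dubius and Hymenolepis nana, then grouped after a 2-week prepatency. Finely ground compound was suspended in aqueous 0.10% carboxymethylcellulose, 0.04% polysorbate 80 and 0.0042% polyparaben, and 0.1 mL was given orally by cannula once daily for 4 days to five mice. Necropsy followed 2 days later, scoring presence or absence of each parasite. Control clearance was subtracted from the treated clearance.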

Ovis aries [5] = assay: Percent reduction in Strongyloides eggs per gram, after treatment with 200 mg/kg dose of compound perorally in sheep; type: functional, Egg; details: route oral; in short: as §1
Ovis aries [6] = assay: Percent reduction in Ostertagia eggs per gram, after treatment with 400 mg/kg dose of compound perorally in sheep; type: functional, Egg; details: route oral; in short: as §1
Ovis aries [7] = assay: Percent reduction in Ostertagia eggs per gram, after treatment of 200 mg/kg dose of compound perorally in sheep; type: functional, Egg; details: route oral
In short: (§3)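 Naturally parasitized lambs were dosed orally at the stated mg/kg. Dosing was either as a suspension of finely ground compound by stomach tube, or as ground compound weighed into gelatin capsules and given by balling gun. Activity was scored by the clinical test method: the decrease in posttreatment helminth eggs per gram.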

Canis familiaris [8] = species: Canis familiaris; assay: Percent reduction in Uncinaria eggs per gram, after oral treatment of 75 mg/dog dose of compound in a single treatment; type: functional, Canis lupus familiaris, Egg
Ovis aries [9] = assay: Percent reduction in Strongyloides eggs per gram, after treatment with 400 mg/kg dose of compound perorally in sheep; type: functional, Egg; details: route oral; in short: as §1
Ovis aries [10] = assay: Percent reduction in Haemonchus eggs per gram, after treatment with 400 mg/kg dose of compound perorally in sheep; type: functional, Egg; details: route oral; in short: as §3
Ovis aries [11] = assay: Percent reduction in Oesophagostomum eggs per gram, after treatment of 200 mg/kg dose of compound perorally in sheep; type: functional, Egg; details: route oral; in short: as §3
Canis familiaris [12] = species: Canis familiaris; assay: Percent reduction in Toxascaris eggs per gram, after oral treatment of 75 mg/dog dose of compound in a single treatment; type: functional, Canis lupus familiaris, Egg
In short: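 Dogs naturally infected with Toxascaris leonina were experimentally infected with mixed Ancylostoma caninum and Uncinaria stenocephala larvae. Finely ground compound was given orally in gelatin capsules. Three egg count determinations were made before and three after treatment in each experiment.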

Mus musculus [13] = species: Mus musculus; assay: Percent clearance of Nematospiroides dubius from mouse after oral treatment of 0.45 mg/mouse/day; type: functional; in short: as §2
Ovis aries [14] = assay: Percent reduction in Haemonchus eggs per gram, after treatment of 200 mg/kg dose of compound perorally in sheep; type: functional, Egg; details: route oral
In short: (§4)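 Naturally parasitized lambs received compound orally, either as the aqueous suspension by stomach tube or as finely ground powder in gelatin capsules by balling gun. Activity was judged by the clinical test method, as a significant decrease in posttreatment helminth egg counts.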

Ovis aries [15] = assay: Percent reduction in Trichuris eggs per gram, after treatment with 200 mg/kg dose of compound perorally in sheep; type: functional, Egg; details: dose 200 mg/kg; route oral; in short: as §1
Ovis aries [16] = assay: Percent reduction in Haemonchus eggs per gram, after treatment of 100 mg/kg dose of compound perorally in sheep; type: functional, Egg; details: route oral; in short: as §4
Ovis aries [17] = assay: Percent reduction in Trichuris eggs per gram, after treatment with 100 mg/kg dose of compound perorally in sheep; type: functional, Egg; details: route oral; in short: as §1
Ovis aries [18] = assay: Percent reduction in Trichostrongylus eggs per gram, after treatment with 100 mg/kg dose of compound perorally in sheep; type: functional, Egg; details: route oral; in short: as §1
Ovis aries [19] = assay: Percent reduction in Strongyloides eggs per gram, after treatment with 100 mg/kg dose of compound perorally in sheep; type: functional, Egg; details: route oral; in short: as §1
Ovis aries [20] = assay: Percent reduction in Oesophagostomum eggs per gram, after treatment with 100 mg/kg dose of compound perorally in sheep; type: functional, Egg; details: route oral; in short: as §3
Ovis aries [21] = assay: Percent reduction in Cooperia eggs per gram, after treatment with 100 mg/kg dose of compound perorally in sheep; type: functional, Egg; details: route oral; in short: as §4
Ovis aries [22] = assay: Percent reduction in Ostertagia eggs per gram, after treatment with 100 mg/kg dose of compound perorally in sheep; type: functional, Egg; details: route oral; in short: as §3

Fc1c(F)c(F)c(/C(Cl)=N/Nc2ccccc2)c(F)c1F
Reduction (Ovis aries [1]): 96%
Reduction (Ovis aries [2]): 0%
Reduction (Ovis aries [3]): 88%
Parasite_Clearance (Mus musculus [4]): 0%
Reduction (Ovis aries [5]): 93%
Reduction (Ovis aries [6]): 95%
Reduction (Ovis aries [7]): 93%
Reduction (Canis familiaris [8]): 100%
Reduction (Ovis aries [9]): 99%
Reduction (Ovis aries [10]): 96%
Reduction (Ovis aries [11]): 100%
Reduction (Canis familiaris [12]): 71.4%
Parasite_Clearance (Mus musculus [13]): 0%
Reduction (Ovis aries [14]): 85%
Reduction (Ovis aries [15]): 10%

Cl/C(=N\Nc1ccc(Cl)c(Cl)c1Cl)c1ccccc1
Reduction (Ovis aries [16]): 0%
Reduction (Ovis aries [17]): 0%
Reduction (Ovis aries [18]): 0%
Reduction (Ovis aries [19]): 95%
Reduction (Ovis aries [20]): 0%
Reduction (Ovis aries [21]): 89%
Reduction (Ovis aries [22]): 0%
